# Most compounds without a hit are left out; they make up all but 2.4% or so of the library.
# MOR-DOR inv ag = inverse agonist of human OPRM1-OPRD1 heterodimerization | cell-based MOR-DOR heterodimer luminescence, inverse agonism | inhibition, % at 9.3 µM | 0.21% of 340,000 active; in the data active = inhibition above about 22%, passing the limit was not always enough;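 also: 0% = cells with DMSO and 100% = wells without cells with DMSO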
# MOR-DOR ag-1 = OPRM1-OPRD1 heterodimerization agonism. P35372+P41143. cells, luminescence. activation, % at 9.3 µM. 0.3% of 340,000 active;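 also: 0% = vehicle-treated cells and 100% = reference agonist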
# HTR5A ag = HTR5A agonism, opioid heterodimer counter-screen; activation, % at 9.3 µM; HTR5A agonist assay, luminescence, cell-based; 0.61% of 340,000 active; P47898; in the data active = activation mostly above about 9.5%, no sharp cut-off; inactive = mostly below about 7.6%;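 also: 0% = cells with vehicle only and 100% = reference agonist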
# HTR5A inv ctr = HTR5A inverse agonism, opioid heterodimer counter-screen | P47898 | HTR5A cell line, luminescence | inhibition, % at 9.3 µM | 0.083% of 340,000 active; in the data active = inhibition mostly above about 23%, no sharp cut-off; inactive = mostly below about 18%;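 also: 0% = cells with DMSO and 100% = no-cell wells with DMSO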
# MC4R barr agon = agonists of human melanocortin 4 receptor (MC4R) beta-arrestin; 0.98% of 360,000 active; U2OS MC4R beta-arrestin complementation, luminescence; percent of melanotan II response, DMSO zero; activation, % at 8.9 µM; P32245; AID 540308;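 active = activation above a per-plate cutoff, the mean activation of sample wells on that plate plus 3 SD, cut at about 8% in these data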
# Target sequence (P32245 whole entry, looked up): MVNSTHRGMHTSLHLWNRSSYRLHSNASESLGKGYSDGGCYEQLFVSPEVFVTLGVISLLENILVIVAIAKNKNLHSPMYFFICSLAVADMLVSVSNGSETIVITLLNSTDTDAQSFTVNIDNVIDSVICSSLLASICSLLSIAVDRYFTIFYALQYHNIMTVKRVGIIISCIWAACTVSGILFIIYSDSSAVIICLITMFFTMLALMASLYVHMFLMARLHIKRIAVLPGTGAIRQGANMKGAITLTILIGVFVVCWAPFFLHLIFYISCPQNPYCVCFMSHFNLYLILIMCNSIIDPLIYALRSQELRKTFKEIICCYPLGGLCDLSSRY
# MC4R antagonist = blocks human MC4R cAMP signaling; MC4R-expressing cells, MTII-stimulated cAMP, LANCE TR-FRET; inhibition, % at 6.5 µM; 0.48% of 360,000 active;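 active = inhibition above its plate's cutoff, the mean of tested wells on that plate plus 3 SD, cut at about 29% in these data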;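 also: 0% = Melanotan II alone and 100% = Melanotan II plus saturating MCL0020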
#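 Assay system: human MC4R-expressing U2OS cells; reagent: Melanotan II stimulation of cells; dosing: 6.5 µM single dose; timing: compound 30 min, challenge 1 h, detection 1 h; signal: TR-FRET cAMP assay; replicates: one well per compound, no replicates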
# MOR-DOR ag-2 = counter-screen for HTR5A agonists: OPRM1-OPRD1 heterodimerization agonism; shares compounds with HTR5A ag; U2OS counter-screen cells, complementation luminescence, 3 h; activation, % at 9.3 µM; 13% of 800 active; AID 504913
# HTR5A ag confirm = HTR5A (human) agonism, confirmation; shares compounds with HTR5A ag; HTR5A agonist cell assay, luminescence; activation, % at 9.3 µM; 17% of 800 active; in the data active = activation above about 17%;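 also: 0% = cells with vehicle only and 100% = full reference agonist response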
# Starred values were filed as active, the others as inactive; nt = no result shown. Rule as the data show it, unless noted: active = activation above about 18%; inactive = the rest.
SMILES,MOR-DOR inv ag,MOR-DOR ag-1,HTR5A ag,HTR5A inv ctr,MC4R barr agon,MC4R antagonist,MOR-DOR ag-2,HTR5A ag confirm
COc1ccc(CN(Cc2ccc(C(=O)O)cc2)C(=S)Nc2cccc(C)c2)cc1OC,1,0,11,-18,3,1,nt,nt
Cc1cnc2c(N)cc(C)c(C)c2c1,nt,nt,nt,nt,-1,-1,nt,nt
CCc1cccc(NC(=O)CCCCCC2NC(=O)NC2C)c1 (stereo unspecified),5,-1,-4,-16,1,3,nt,nt
Cc1c(NCc2cc(Cl)cc(Cl)c2O)c(=O)n(-c2ccccc2)n1C,-1,0,-3,4,0,5,nt,nt
COc1ccc(N(C(=O)c2cccnc2)S(=O)(=O)c2ccc(Cl)cc2)cc1,8,-2,2,-7,2,9,nt,nt
O=C(c1ccoc1)N1CCN(c2cc(-c3ccccc3)nc3cc(-c4ccc(Br)cc4)nn23)CC1,nt,nt,nt,nt,2,16,nt,nt
COc1ccc(N(CC(=O)NCCSc2ccccn2)S(=O)(=O)c2ccccc2)c(OC)c1,-31,4,19*,-58,2,14,0,21*
O=C(COc1ncnc2ccccc12)Nc1cc([N+](=O)[O-])ccc1F,10,-2,19*,-57,-1,-2,2,1
O=C(CSc1n[nH]c(=O)n1C1CC1)Nc1ccc(F)c([N+](=O)[O-])c1,8,-2,14*,-39,-1,5,51*,6
O=C(Nc1ccc(C(=O)N2CCCC2)cc1)c1ccccc1[N+](=O)[O-],-2,0,18*,26,5,3,0,5
CC1=NOC(=O)/C1=C\c1ccc(-c2cccc(Cl)c2)o1,-18,4,-6,15,-4,7,nt,nt
C=CCn1c(SCC(=O)Nc2sccc2C(N)=O)nc2sc(C)c(C)c2c1=O,6,-1,18*,-46,2,-18,0,-3
O=c1c(Cc2ccc(F)cc2)c(O)ccn1Cc1ccc(Cl)cc1Cl,5,-1,20*,-52,0,5,2,47*
Cc1cc(C)c2sc(N(CCCN(C)C)C(=O)c3ccc(S(=O)(=O)N4CCCc5ccccc54)cc3)nc2c1,-13,2,3,-7,1,7,nt,nt
CC(C)NC(=S)n1cc(C(=O)c2cc(Cl)cc(Cl)c2O)cn1,-5,1,9,-25,-1,17,nt,nt
C/C(=N/NS(=O)(=O)c1ccc(Cl)cc1)c1ccc2c(c1)OCO2,17,-3,15*,-7,0,12,3,-1
Cc1c(Cl)c([N+](=O)[O-])nn1CC(=O)N1CCN(Cc2ccccc2)CC1,11,-2,6,-15,0,0,nt,nt
O=C(Nc1ccc(F)cc1F)c1c(C(F)(F)F)ccnc1Oc1ccccc1,nt,nt,nt,nt,2,1,nt,nt
O=C(N/N=C/c1ccco1)c1cccc(NC(=O)c2cccc(Cl)c2)c1,16,-3,24*,-63,3,-2,26*,13
CN(C)C(=O)c1cccc(-c2cnc3c(NC=O)cc(-c4cc(F)c(F)c(F)c4)cn23)c1,nt,nt,nt,nt,4,-7,nt,nt
CCOC(=O)c1c(C)[nH]c(C)c1S(=O)(=O)N1c2ccccc2CC1C (stereo unspecified),6,-1,4,-17,-1,2,nt,nt
Cc1csc(SCC(=O)N(C)CC(=O)Nc2ccc(F)cc2)n1,11,-2,-7,16,0,6,nt,nt
O=C(CCl)N(c1ccc(Cl)cc1)c1c[nH]c2ccccc12,-12,2,16*,-27,-1,20,1,21*
Cc1ccc(CN2CCN(CCCn3cnc4c(OCc5ccccc5)ncnc43)CC2)cc1,7,-2,2,-7,3,1,nt,nt
Nc1ccc(S(=O)(=O)NN=CC=Cc2ccccc2[N+](=O)[O-])cc1,-9,2,-3,11,-1,-3,nt,nt
SMILES,MOR-DOR inv ag,MOR-DOR ag-1,HTR5A ag,HTR5A inv ctr,MC4R barr agon,MC4R antagonist,MOR-DOR ag-2,HTR5A ag confirm
O=S(=O)(c1ccccc1)N1CCN(C(=S)NC2CCCC2)CC1,7,-2,2,-4,1,1,nt,nt
CC1(OC(=O)CCc2ccccc2)C(=O)C=C2C=C(c3ccc(C#N)cc3)N(CCc3c[nH]c4ccccc34)C=C2C1=O (stereo unspecified),-39,7,20*,-32,-1,3,5,6
COc1ccc(C(=O)N2CCN(CCc3ccccc3)CC2)cc1[N+](=O)[O-],12,-2,19*,-46,-2,-1,1,2
CC(=O)c1cccc(NC(=O)COc2ccccc2)c1,4,-1,15*,-36,5,-7,5,13
O=C(Nc1ccn(Cc2ccccc2F)n1)c1ccc(COc2cc(Cl)ccc2Cl)o1,8,-1,4,-12,6,2,nt,nt
C=CCNC(=O)c1ccc(OC2CCN(S(=O)(=O)N(C)C)CC2)cc1,10,-2,4,-9,-1,-6,nt,nt
Cc1cc[n+](Cc2ccccc2)c(N)c1,6,-1,14*,-13,2,6,55*,-3
O=C(CCC(=O)c1cccs1)OCC(=O)c1ccc(F)cc1,14,-3,-4,15,-1,-1,nt,nt
O=c1[nH]c2ccccc2cc1-c1nnn(-c2ccccc2)n1,9,-2,21*,-38,-1,5,59*,-2
CC(C)(c1ccccc1)c1ccc(OCCN2CCOCC2)cc1,-4,1,14*,-54,-1,-4,128*,1
C/C(=N\NC(=O)CNc1ccccc1)c1ccccc1,3,-1,18*,-49,-1,-4,0,0
CCOC(=O)CCSc1nc(-c2ccc3c(c2)OCO3)cc(C(F)(F)F)c1C#N,-11,2,18*,-42,-2,1,1,5
CCOC(=O)c1sc(N)c(C(=O)Nc2ccccc2)c1C,-8,2,5,-14,-3,5,nt,nt
CCOC(=O)c1ccc(S(=O)(=O)N2CCN(C(=O)c3ccccn3)CC2)cc1,12,-3,1,13,-1,6,nt,nt
O=C(O)C(=Cc1cccc([N+](=O)[O-])c1)c1ccc(Cl)cc1,-2,0,-2,8,-1,2,nt,nt

# Source: PubChem
